Assay results taken from ChEMBL document CHEMBL5053482, “Rapid Optimization of the Metabolic Stability of a Human Immunodeficiency Virus Type-1 Capsid Inhibitor Using a Multistep Computational Workflow” (J Med Chem, 2021).
pIC50, pKd: −log10 of the molar value. Calls of active or inactive are those of the source. The rule behind the calls is not given here.

Columns and labels:
[1] = system: Human immunodeficiency virus 1; test: Binding affinity to hexameric C-terminal His-tagged HIV1 NL4-3 capsid protein A14C/E45C/W184A/M185A mutant expressed in Escherichia coli BL21 codon plus (DE3)RIL assessed as association rate constant by SPR analysis
Procedure, shortened: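 Disulfide-stabilised CA hexamers, isolated by size exclusion after stepwise βME dialysis, amine-coupled at 100 μg/mL (10mM sodium acetate pH 5.0) to GLH chip; IgG b12 reference surface. 25 °C; running buffer PBS, 3% DMSO, 0.005% polysorbate 20, pH 7.4. One-shot kinetics of 1:4 serial dilutions from 5 or 2 μM, 100 μl/min, 1 min association, up to 5 min dissociation.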

[2] = system: Human immunodeficiency virus 1; test: Binding affinity to C-terminal His-tagged HIV1 NL4-3 capsid protein N57A mutant expressed in Escherichia coli BL21 codon plus (DE3)RIL
[3] = system: Human immunodeficiency virus 1; test: Binding affinity to C-terminal His-tagged HIV1 NL4-3 capsid protein M66A mutant expressed in Escherichia coli BL21 codon plus (DE3)RIL
[4] = Binding affinity to hexameric C-terminal His-tagged HIV1 NL4-3 capsid protein A14C/E45C/W184A/M185A mutant expressed in Escherichia coli BL21 codon plus (DE3)RIL assessed as dissociation constant by SPR analysis; set-up: species or system Human immunodeficiency virus 1
Procedure, shortened: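 SPR at 25 °C using one-shot kinetics. Disulfide-stabilized CA hexamer was assembled by βME dialysis, isolated by SEC, and amine-coupled to a GLH chip at 100 μg/mL in 10 mM sodium acetate pH 5.0. An IgG b12 surface served as reference. Compound was injected as 1:4 serial dilutions from 5 or 2 μM in PBS with 3% DMSO and 0.005% polysorbate 20, pH 7.4, at 100 μl/min. Association was 1 min and dissociation up to 5 min.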

[5] = Therapeutic index, ratio of CC50 for cytotoxicity against human 87.CD4.CCR5.CXCR4 cells to IC50 for antiviral activity against HIV1 NL4-3 virus in human 87.CD4.CCR5.CXCR4 cells; assay type: toxicity, cell-based; conditions: read-out: TI
Procedure, shortened: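 U87.CD4.CCR5/CXCR4 cells were seeded 24 h ahead and incubated 48 h at 37°C. Antiviral arm: p24-normalised single-round luciferase pseudovirus (pNL4-3-Luc+R-E− backbone, BG505 Env), luminescence read after lysis. […] Index is CC50 divided by IC50.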

[6] = system: Human immunodeficiency virus 1; test: Binding affinity to C-terminal His-tagged HIV1 NL4-3 capsid protein K70A mutant expressed in Escherichia coli BL21 codon plus (DE3)RIL
[7] = Cytotoxicity against in human U87.CD4.CCR5.CXCR4 cells assessed as reduction in cell viability measured after 48 hrs by CCK8 assay; assay type: cell-based; conditions: u87.cd4.ccr5.cxcr4, 48 h
Procedure, shortened: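 U87 cells stably expressing CD4/CCR5 or CD4/CXCR4 were grown in a humidified 5% CO2 atmosphere at 37°C and seeded at 1.2 × 10^4 cells/well 24 h before treatment. Cells were exposed to compound (1mM-0.3μM) or DMSO for 48 h at 37°C, then to CCK-8 for 4 h at 37°C, and absorbance was read at 450 nm. Controls were untreated cells and 0.1% SDS-treated cells.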

[8] = system: Human immunodeficiency virus 1; test: Antiviral activity against HIV1 NL4-3 Env-deficient pseudotype virus infected in human U87.CD4.CCR5.CXCR4 cells assessed by reduction in viral infection in early stage measured after 48 hrs by luciferase activity based single-round infection assay; assay type: functional, organism-based; conditions: for pIC50: Human immunodeficiency virus 1, NL4-3, U87.CD4.CCR5.CXCR4, 48 h, read-out: IC50; for IC50: u87.cd4.ccr5.cxcr4
[9] = Half life in human liver microsomes; assay type: ADME, Microsome

Compound	Ka [1]	Activity [2]	Activity [3]	pKd [4]	selectivity ratio [5]	Activity [6]	CC50 ([7]; read-out: CC50)	pIC50 [8]	t1/2 [9]	CC50 [7]	IC50 [8]
CN(C(=O)C(Cc1ccccc1)NC(=O)Cc1n[nH]c2c(N)cccc12)c1ccc2[nH]ncc2c1 (racemic)	2.2 10^5/M/s	inactive	inactive	6.31	171	inactive	415 µM	5.62	–	–	–
Cc1[nH]c2ccccc2c1CC(=O)N[C@@H](Cc1ccccc1)C(=O)N(C)c1ccc2[nH]ncc2c1	4.37 10^5/M/s	–	–	7.60	2280	–	46.9 µM	7.69	1 min	–	–
CN(C(=O)C(Cc1ccccc1)NC(=O)Cc1c[nH]c2c(N)cccc12)c1ccccc1 (racemic)	5.62 10^5/M/s	inactive	inactive	6.72	859	inactive	83.5 µM	7.01	–	–	–
CN(C(=O)[C@H](Cc1ccccc1)NC(=O)Cc1n[nH]c2c(N)cccc12)c1ccc2[nH]ncc2c1	2.86 10^5/M/s	–	–	6.47	365	–	102 µM	6.55	102 min	–	–
CN(C(=O)[C@@H](Cc1ccccc1)NC(=O)Cc1n[nH]c2c(N)cccc12)c1ccc2[nH]ncc2c1	–	–	–	–	–	–	–	–	–	Not Active	Not Active
Cc1[nH]c2ccccc2c1CC(=O)N[C@@H](Cc1ccccc1)C(=O)N(C)c1ccccc1	4.75 10^5/M/s	–	–	–	–	–	66.7 µM	7.10	–	–	–
CN(C(=O)[C@H](Cc1ccccc1)NC(=O)Cc1c[nH]c2c(N)cccc12)c1ccccc1	4.76 10^5/M/s	–	–	6.86	1630	–	101 µM	7.21	15.4 min	–	–
Cc1[nH]c2ccccc2c1CC(=O)N[C@H](Cc1ccccc1)C(=O)N(C)c1ccccc1	–	–	–	–	–	–	–	–	–	Not Active	Not Active
CN(C(=O)[C@@H](Cc1ccccc1)NC(=O)Cc1c[nH]c2c(N)cccc12)c1ccccc1	–	–	–	–	–	–	–	–	–	Not Active	Not Active
Cc1[nH]c2ccccc2c1CC(=O)NC(Cc1ccccc1)C(=O)N(C)c1ccc2[nH]ncc2c1 (racemic)	2.75 10^5/M/s	inactive	inactive	7.36	2010	inactive	76.9 µM	7.42	–	–	–
Cc1[nH]c2ccccc2c1CC(=O)NC(Cc1ccccc1)C(=O)N(C)c1ccccc1 (racemic)	3.07 10^5/M/s	inactive	inactive	–	–	inactive	36.8 µM	7.26	–	–	–
Cc1[nH]c2ccccc2c1CC(=O)N[C@H](Cc1ccccc1)C(=O)N(C)c1ccc2[nH]ncc2c1	–	–	–	–	–	–	–	–	–	Not Active	Not Active
